Active and inactive are the calls of the source.
Experiments:
Type in all cases: functional, cell-based
[1] = system: BT-549; experiment: Growth inhibition of human BT549 cells at 10^-5 M incubated for 48 hrs by sulforhodamine B assay
Procedure, shortened: (§1)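 Run in the NCI59 one-dose cell-line screen, with each compound tested at a single concentration of 1 × 10−5 M.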

[2] = system: T47D; experiment: Growth inhibition of human T47D cells at 10^-5 M incubated for 48 hrs by sulforhodamine B assay
Procedure, shortened: (§2)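 Tested at a single concentration of 1 × 10−5 M as part of the NCI59 cell-line one-dose screen.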

[3] = system: Hs-578T; experiment: Growth inhibition of human Hs 578T cells at 10^-5 M incubated for 48 hrs by sulforhodamine B assay; procedure, shortened: as §1
[4] = system: MCF7; experiment: Growth inhibition of human MCF7 cells at 10^-5 M incubated for 48 hrs by sulforhodamine B assay; procedure, shortened: as §1
[5] = system: MDA-MB-231; experiment: Growth inhibition of human MDA-MB-231 cells at 10^-5 M incubated for 48 hrs by sulforhodamine B assay; procedure, shortened: as §1
[6] = system: DU-145; experiment: Growth inhibition of human DU145 cells at 10^-5 M incubated for 48 hrs by sulforhodamine B assay; procedure, shortened: as §1
[7] = system: UO-31; experiment: Growth inhibition of human UO31 cells at 10^-5 M incubated for 48 hrs by sulforhodamine B assay; procedure, shortened: as §2
[8] = system: PC-3; experiment: Growth inhibition of human PC3 cells at 10^-5 M incubated for 48 hrs by sulforhodamine B assay; procedure, shortened: as §1
[9] = system: SN12C; experiment: Growth inhibition of human SN12C cells at 10^-5 M incubated for 48 hrs by sulforhodamine B assay; procedure, shortened: as §1
[10] = system: TK-10; experiment: Growth inhibition of human TK10 cells at 10^-5 M incubated for 48 hrs by sulforhodamine B assay; procedure, shortened: as §2
[11] = system: RXF 393; experiment: Growth inhibition of human RXF393 cells at 10^-5 M incubated for 48 hrs by sulforhodamine B assay; procedure, shortened: as §1
[12] = system: ACHN; experiment: Growth inhibition of human ACHN cells at 10^-5 M incubated for 48 hrs by sulforhodamine B assay; procedure, shortened: as §1
[13] = system: CAKI-1; experiment: Growth inhibition of human Caki1 cells at 10^-5 M incubated for 48 hrs by sulforhodamine B assay; procedure, shortened: as §1
[14] = system: A498; experiment: Growth inhibition of human A498 cells at 10^-5 M incubated for 48 hrs by sulforhodamine B assay; procedure, shortened: as §1
[15] = system: 786-0; experiment: Growth inhibition of human 786-0 cells at 10^-5 M incubated for 48 hrs by sulforhodamine B assay; procedure, shortened: as §1
[16] = system: NCI/ADR-RES; experiment: Growth inhibition of human NCI/ADR-RES cells at 10^-5 M incubated for 48 hrs by sulforhodamine B assay; procedure, shortened: as §1
[17] = system: SK-OV-3; experiment: Growth inhibition of human SKOV3 cells at 10^-5 M incubated for 48 hrs by sulforhodamine B assay; procedure, shortened: as §1
[18] = system: OVCAR-8; experiment: Growth inhibition of human OVCAR8 cells at 10^-5 M incubated for 48 hrs by sulforhodamine B assay; procedure, shortened: as §1
[19] = system: OVCAR-4; experiment: Growth inhibition of human OVCAR4 cells at 10^-5 M incubated for 48 hrs by sulforhodamine B assay; procedure, shortened: as §1
[20] = system: OVCAR-5; experiment: Growth inhibition of human OVCAR5 cells at 10^-5 M incubated for 48 hrs by sulforhodamine B assay; procedure, shortened: as §1
[21] = system: IGROV-1; experiment: Growth inhibition of human IGROV1 cells at 10^-5 M incubated for 48 hrs by sulforhodamine B assay; procedure, shortened: as §1
[22] = system: OVCAR-3; experiment: Growth inhibition of human OVCAR3 cells at 10^-5 M incubated for 48 hrs by sulforhodamine B assay; procedure, shortened: as §1
[23] = system: UACC-62; experiment: Growth inhibition of human UACC62 cells at 10^-5 M incubated for 48 hrs by sulforhodamine B assay; procedure, shortened: as §2
[24] = system: SK-MEL-5; experiment: Growth inhibition of human SK-MEL-5 cells at 10^-5 M incubated for 48 hrs by sulforhodamine B assay; procedure, shortened: as §1
[25] = system: UACC-257; experiment: Growth inhibition of human UACC257 cells at 10^-5 M incubated for 48 hrs by sulforhodamine B assay; procedure, shortened: as §2
[26] = system: SK-MEL-28; experiment: Growth inhibition of human SK-MEL-28 cells at 10^-5 M incubated for 48 hrs by sulforhodamine B assay; procedure, shortened: as §1
[27] = system: MDA-MB-435; experiment: Growth inhibition of human MDA-MB-435 cells at 10^-5 M incubated for 48 hrs by sulforhodamine B assay; procedure, shortened: as §1
[28] = system: SK-MEL-2; experiment: Growth inhibition of human SK-MEL-2 cells at 10^-5 M incubated for 48 hrs by sulforhodamine B assay; procedure, shortened: as §1
[29] = system: M14; experiment: Growth inhibition of human M14 cells at 10^-5 M incubated for 48 hrs by sulforhodamine B assay; procedure, shortened: as §1
[30] = system: U-251; experiment: Growth inhibition of human U251 cells at 10^-5 M incubated for 48 hrs by sulforhodamine B assay; procedure, shortened: as §2
[31] = system: LOX IMVI; experiment: Growth inhibition of human LOXIMVI cells at 10^-5 M incubated for 48 hrs by sulforhodamine B assay; procedure, shortened: as §1
[32] = system: SNB-19; experiment: Growth inhibition of human SNB19 cells at 10^-5 M incubated for 48 hrs by sulforhodamine B assay; procedure, shortened: as §1
[33] = system: SNB-75; experiment: Growth inhibition of human SNB75 cells at 10^-5 M incubated for 48 hrs by sulforhodamine B assay; procedure, shortened: as §1
[34] = system: SF-539; experiment: Growth inhibition of human SF539 cells at 10^-5 M incubated for 48 hrs by sulforhodamine B assay; procedure, shortened: as §1
[35] = system: SF-268; experiment: Growth inhibition of human SF268 cells at 10^-5 M incubated for 48 hrs by sulforhodamine B assay; procedure, shortened: as §1
[36] = system: SF-295; experiment: Growth inhibition of human SF295 cells at 10^-5 M incubated for 48 hrs by sulforhodamine B assay; procedure, shortened: as §1
[37] = system: SW-620; experiment: Growth inhibition of human SW620 cells at 10^-5 M incubated for 48 hrs by sulforhodamine B assay; procedure, shortened: as §2
[38] = system: HT-29; experiment: Growth inhibition of human HT-29 cells at 10^-5 M incubated for 48 hrs by sulforhodamine B assay; procedure, shortened: as §1
[39] = system: KM12; experiment: Growth inhibition of human KM12 cells at 10^-5 M incubated for 48 hrs by sulforhodamine B assay; procedure, shortened: as §1
[40] = system: HCT-116; experiment: Growth inhibition of human HCT116 cells at 10^-5 M incubated for 48 hrs by sulforhodamine B assay; procedure, shortened: as §1
[41] = system: HCT-15; experiment: Growth inhibition of human HCT15 cells at 10^-5 M incubated for 48 hrs by sulforhodamine B assay; procedure, shortened: as §1
[42] = system: HCC 2998; experiment: Growth inhibition of human HCC2998 cells at 10^-5 M incubated for 48 hrs by sulforhodamine B assay; procedure, shortened: as §1
[43] = system: NCI-H522; experiment: Growth inhibition of human NCI-H522 cells at 10^-5 M incubated for 48 hrs by sulforhodamine B assay; procedure, shortened: as §1
[44] = system: COLO 205; experiment: Growth inhibition of human COLO205 cells at 10^-5 M incubated for 48 hrs by sulforhodamine B assay; procedure, shortened: as §1
[45] = system: NCI-H460; experiment: Growth inhibition of human NCI-H460 cells at 10^-5 M incubated for 48 hrs by sulforhodamine B assay; procedure, shortened: as §1
[46] = system: NCI-H23; experiment: Growth inhibition of human NCI-H23 cells at 10^-5 M incubated for 48 hrs by sulforhodamine B assay; procedure, shortened: as §1
[47] = system: NCI-H322M; experiment: Growth inhibition of human NCI-H322M cells at 10^-5 M incubated for 48 hrs by sulforhodamine B assay; procedure, shortened: as §1
[48] = system: NCI-H226; experiment: Growth inhibition of human NCI-H226 cells at 10^-5 M incubated for 48 hrs by sulforhodamine B assay; procedure, shortened: as §1
[49] = system: HOP-62; experiment: Growth inhibition of human HOP62 cells at 10^-5 M incubated for 48 hrs by sulforhodamine B assay; procedure, shortened: as §1
[50] = system: HOP-92; experiment: Growth inhibition of human HOP92 cells at 10^-5 M incubated for 48 hrs by sulforhodamine B assay; procedure, shortened: as §1
[51] = system: A549; experiment: Growth inhibition of human A549/ATCC cells at 10^-5 M incubated for 48 hrs by sulforhodamine B assay; procedure, shortened: as §1
[52] = system: EKVX; experiment: Growth inhibition of human EKVX cells at 10^-5 M incubated for 48 hrs by sulforhodamine B assay; procedure, shortened: as §1
[53] = system: SR; experiment: Growth inhibition of human SR cells at 10^-5 M incubated for 48 hrs by sulforhodamine B assay; procedure, shortened: as §1
[54] = system: MOLT-4; experiment: Growth inhibition of human MOLT4 cells at 10^-5 M incubated for 48 hrs by sulforhodamine B assay; procedure, shortened: as §1
[55] = system: RPMI-8226; experiment: Growth inhibition of human RPMI8226 cells at 10^-5 M incubated for 48 hrs by sulforhodamine B assay; procedure, shortened: as §1
[56] = system: K562; experiment: Growth inhibition of human K562 cells at 10^-5 M incubated for 48 hrs by sulforhodamine B assay; procedure, shortened: as §1
[57] = system: CCRF-CEM; experiment: Growth inhibition of human CCRF-CEM cells at 10^-5 M incubated for 48 hrs by sulforhodamine B assay; procedure, shortened: as §1
[58] = system: HL-60(TB); experiment: Growth inhibition of human HL-60(TB) cells at 10^-5 M incubated for 48 hrs by sulforhodamine B assay
Procedure, shortened: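 Run in the NCI59 cell-line one-dose screen, with each compound tested at a single concentration of 1 × 10−5 M.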

Measured: growth inhibition (GI)

CC[C@H](C)C(=O)O[C@@H]1[C@@H]2[C@@H](OC(=O)C(C)C)[C@@]34O[C@]2(O)[C@@](C)([C@@H](CC(=O)OC)C1(C)C)[C@H]3CC[C@]1(C)C4=CC(=O)O[C@H]1C1=CC(O)OC1=O (stereo partly drawn)
inactive: all assays above
